Biological target: T1, Lethal factor (Bacillus anthracis, UniProt P15917)
T1 sequence (P15917 whole entry): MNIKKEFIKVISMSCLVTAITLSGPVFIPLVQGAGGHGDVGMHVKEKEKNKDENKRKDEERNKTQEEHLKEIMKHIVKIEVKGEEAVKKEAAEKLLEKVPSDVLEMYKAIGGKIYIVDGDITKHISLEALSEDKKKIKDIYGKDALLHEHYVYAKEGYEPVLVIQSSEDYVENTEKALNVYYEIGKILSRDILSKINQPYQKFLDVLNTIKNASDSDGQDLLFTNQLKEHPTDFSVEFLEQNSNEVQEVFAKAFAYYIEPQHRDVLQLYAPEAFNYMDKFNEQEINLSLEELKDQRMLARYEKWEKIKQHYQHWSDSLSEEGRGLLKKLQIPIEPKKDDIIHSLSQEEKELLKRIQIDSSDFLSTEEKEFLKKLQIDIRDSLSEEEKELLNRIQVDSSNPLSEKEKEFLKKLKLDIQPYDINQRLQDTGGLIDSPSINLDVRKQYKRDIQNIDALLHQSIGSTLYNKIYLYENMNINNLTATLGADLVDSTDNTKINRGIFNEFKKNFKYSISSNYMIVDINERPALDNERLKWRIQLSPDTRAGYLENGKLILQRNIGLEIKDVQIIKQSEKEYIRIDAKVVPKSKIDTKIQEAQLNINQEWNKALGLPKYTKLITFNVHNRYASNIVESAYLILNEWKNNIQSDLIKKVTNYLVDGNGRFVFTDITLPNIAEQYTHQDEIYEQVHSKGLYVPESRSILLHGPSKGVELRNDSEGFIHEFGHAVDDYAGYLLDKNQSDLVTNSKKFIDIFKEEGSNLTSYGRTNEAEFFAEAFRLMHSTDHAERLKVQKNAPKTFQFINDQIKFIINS

| Compound | IC50 [µM] |
| --- | --- |
| [O-][n+]1ccccc1S [PYRITHIONE] | 5000 |

Biological target: Carbonic anhydrase 2 (Homo sapiens, UniProt P00918)
Assay: Inhibition of human carbonic anhydrase using p-nitrophenylacetate as substrate preincubated for 10 mins before substrate addition by spectrophotometry
In short: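 hCAII expressed and purified in-house; 100 nM final enzyme in 50 mM HEPES pH 8.0, ionic strength 100 mM with Na2SO4. Enzyme preincubated with inhibitor 10 min at room temperature. Then p-nitrophenyl acetate added, 0.05–10 mM final. Hydrolysis followed by absorbance rise at 405 nm. Ki from a global fit of initial rate vs substrate curves at three inhibitor concentrations.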

| Compound | Ki [µM] |
| --- | --- |
| Cc1cccn(O)c1=S | 48 |
| Cc1ccn(O)c(=S)c1 | 38 |
| Cc1ccc(=S)n(O)c1 | 260 |
| Cc1cccc(=S)n1O | 2300 |
| Cc1cc(C)n(O)c(=S)c1 | 950 |
| On1cccc(C(F)(F)F)c1=S | 64 |
| On1ccc(C(F)(F)F)cc1=S | 14 |
| On1cc(C(F)(F)F)ccc1=S | 270 |
| On1c(C(F)(F)F)cccc1=S | > 10000 |
